An excerpt weighted towards active compounds, which were near 3.1% of everything screened.
hERG protect: compounds protecting human hERG from proarrhythmic drug block | activation (rescue from dofetilide block), less the hit threshold, % at 10 µM | CHO-hERG, FluxOR thallium flux, dofetilide IC70 present | actives 0.51% (n = 310,000) | Q12809;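 active means activation above the mean of controls blocked by dofetilide plus 5 SD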;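 further: thallium influx through hERG after potassium depolarization seen as dye fluorescence rise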
KCNQ1 pot: potentiators or activators of human KCNQ1 potassium channel | P51787 | CHO-K1 KCNQ1, thallium flux FluxOR fluorescence; stronger effect = higher value | B-score at 10 µM | actives 0.35% (n = 310,000) | AID 2648;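 active means fluorescence ratio B-score, a plate-corrected score, at least three library SD, with initial intensity B-score within 5 SD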
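Assay system: CHO-K1 cells stably expressing KCNQ1. Medium: assay buffer for compound exposure, DMSO matched across wells. Timing: 37 °C overnight plating, 90-min dark dye load, 20-min compound pretreatment. Signal: kinetic FluxOR fluorescence, 10 s baseline plus 110 s post-stimulus.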
KCNK9 block: human KCNK9 channel inhibition; actives 1.2% (n = 310,000); AID 488922; HEK293 KCNK9, FluxOR thallium flux fluorescence; stronger effect = lower value; B-score at 10 µM;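 active means ratio B-score over 3 SD below the library mean, with starting fluorescence within 5 SD of its mean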;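 further: negative B-score means less thallium flux so channel inhibition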
KCNK3 inh: human KCNK3 channel inhibition, primary screen | CHO-KCNK3 thallium flux, FluxOR fluorescence; stronger effect = lower value | B-score at 10 µM | actives 0.84% (n = 340,000);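 active means B-score under library mean minus 4 SD, starting fluorescence ratio at most library mean plus 5 SD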;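 further: more negative B-score means stronger inhibition of thallium flux through KCNK3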
KCNQ1 block: human KCNQ1 channel inhibition; actives 1.3% (n = 310,000); AID 2642; CHO-K1 KCNQ1, FluxOR thallium flux fluorescence; stronger effect = higher value; B-score at 10 µM; P51787;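 active means compounds whose thallium flux B-score, printed positive for inhibition, exceeds three library SD while starting fluorescence stays within three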;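 further: channel opened by potassium depolarization with thallium stimulus after 20 min compound exposure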
* hit, by the source's call.

Results for COc1ccc(CCC(=O)Nc2cccc(S(=O)(=O)N3CCCC3)c2)cc1OC ?
KCNK3 inh: inactive

What do the screens show for `CN(Cc1ccccc1)C1=CC(=[N+]2CCCC2)CC(C)(C)C1`?
hERG protect: -23; KCNQ1 pot: inactive; KCNK9 block: inactive; KCNK3 inh: inactive; KCNQ1 block: 10*

How did CCn1c(=S)[nH]c2c(c1=O)C(C)(C)Cc1ccccc1-2 do in these assays?
hERG protect: 45*; KCNQ1 pot: 17*; KCNK9 block: inactive; KCNK3 inh: inactive; KCNQ1 block: inactive

How did COc1cccc(C(=O)COc2ccc3ccc(=O)oc3c2)c1 do in these assays?
hERG protect: -13; KCNQ1 pot: inactive; KCNK9 block: inactive; KCNK3 inh: inactive; KCNQ1 block: inactive

Results for COc1cccc(-n2c(SC)nnc2-c2c[nH]c3ccccc23)c1 ?
hERG protect: -8; KCNQ1 pot: inactive; KCNK9 block: inactive; KCNK3 inh: inactive; KCNQ1 block: inactive

What do the screens show for `O=[N+]([O-])c1ccccc1Oc1ccc(S(=O)(=O)N2CCOCC2)cc1`?
KCNK3 inh: inactive

What do the screens show for `COC(=O)c1ccc(C23CC4(C2)[C@H](CN(C)[C@@H]4c2ccccc2)C3c2ccccc2)cc1` (some centres not stated)?
hERG protect: -7; KCNQ1 pot: inactive; KCNK9 block: -6.6*; KCNK3 inh: inactive; KCNQ1 block: inactive

Results for O=C(c1ccc2nccnc2c1)N1CCN(c2ccccc2)CC1 ?
hERG protect: -5; KCNQ1 pot: inactive; KCNK9 block: inactive; KCNK3 inh: inactive; KCNQ1 block: inactive

Results for COc1ccc(OCC(=O)N2CCCC(CO)(CCOc3ccccc3)C2)cc1 (configuration not stated) ?
hERG protect: -5; KCNQ1 pot: inactive; KCNK9 block: inactive; KCNK3 inh: inactive; KCNQ1 block: inactive

How did COc1ccc2nc(/N=C/c3c(C)[nH]n(-c4ccc(C)cc4)c3=O)sc2c1 do in these assays?
hERG protect: 10*; KCNQ1 pot: 39*; KCNK9 block: inactive; KCNK3 inh: inactive; KCNQ1 block: inactive

How did CCCOc1cccc(-c2cc(C(=O)NNC(=S)NCC)c3ccccc3n2)c1 do in these assays?
hERG protect: -16; KCNQ1 pot: inactive; KCNK9 block: inactive; KCNK3 inh: inactive; KCNQ1 block: inactive

How did CN(CC(=O)Nc1ccccc1Cl)C(=O)COC(=O)c1ccc([N+](=O)[O-])s1 do in these assays?
KCNK3 inh: inactive

What do the screens show for `NC1=NC2(CCC(c3ccccc3)CC2)n2c(nc3ccccc32)N1` (configuration not stated)?
hERG protect: -9; KCNQ1 pot: inactive; KCNK9 block: -7.9*; KCNK3 inh: inactive; KCNQ1 block: inactive

How did CCCCCn1c(SCc2ccncc2)nc2cc(C(=O)NCc3ccco3)ccc2c1=O do in these assays?
hERG protect: -9; KCNQ1 pot: inactive; KCNK9 block: inactive; KCNK3 inh: inactive; KCNQ1 block: 10*

Results for CCOC(CCNC(=O)c1cn(CC(C)C)c(=O)c2c1c1ccccc1n2C)OCC ?
hERG protect: -2; KCNQ1 pot: inactive; KCNK9 block: inactive; KCNK3 inh: inactive; KCNQ1 block: inactive

Results for O=c1ccccn1Cc1c(F)cccc1Cl ?
hERG protect: 5.2*; KCNQ1 pot: inactive; KCNK9 block: inactive; KCNK3 inh: inactive; KCNQ1 block: inactive

What do the screens show for `CC(C)CC(=O)NC(=S)Nc1nc(-c2cccc3ccccc23)cs1`?
hERG protect: 0; KCNQ1 pot: 34*; KCNK9 block: inactive; KCNK3 inh: inactive; KCNQ1 block: inactive

What do the screens show for `COc1ccc(C(=O)NCC(C)(C)N2CCOCC2)cc1S(=O)(=O)N1CCCC1`?
KCNK3 inh: inactive

How did Cc1ccc(NC(=O)c2ccc3c(c2)OCO3)cc1Cl do in these assays?
hERG protect: 13*; KCNQ1 pot: inactive; KCNK9 block: inactive; KCNK3 inh: inactive; KCNQ1 block: inactive

Results for Cc1ccc(S(=O)(=O)c2c(N)n(Cc3ccco3)c3nc4ccccc4nc23)cc1C ?
hERG protect: -11; KCNQ1 pot: inactive; KCNK9 block: inactive; KCNK3 inh: inactive; KCNQ1 block: 14*

How did CCOC(=O)/C(C)=N/NC(=O)c1ccc([N+](=O)[O-])cc1 do in these assays?
hERG protect: 10*; KCNQ1 pot: 11*; KCNK9 block: inactive; KCNK3 inh: inactive; KCNQ1 block: inactive

What do the screens show for `CCc1ccn2cc(-c3ccc4c(c3)OCO4)nc2c1`?
hERG protect: -7; KCNQ1 pot: inactive; KCNK9 block: -7.3*; KCNK3 inh: inactive; KCNQ1 block: inactive

What do the screens show for `CC(C)Oc1ccc(Cc2cnc(N)nc2N)cc1`?
hERG protect: -12; KCNQ1 pot: inactive; KCNK9 block: inactive; KCNK3 inh: inactive; KCNQ1 block: inactive

What do the screens show for `Cc1c(C(=O)NCC2COc3ccccc3O2)oc2ccc(S(=O)(=O)N(C)C3CCCCC3)cc12` (configuration not stated)?
hERG protect: -12; KCNQ1 pot: inactive; KCNK9 block: inactive; KCNK3 inh: inactive; KCNQ1 block: 6*

Results for Cc1ccc([N+](=O)[O-])cc1N=Nc1c(-c2ccc([N+](=O)[O-])cc2)[nH]n(C(N)=S)c1=O ?
hERG protect: -25; KCNQ1 pot: inactive; KCNK9 block: inactive; KCNK3 inh: inactive; KCNQ1 block: 7*

How did Cn1nnnc1SCC(=O)NCCc1ccc(Cl)cc1 do in these assays?
hERG protect: -6; KCNQ1 pot: inactive; KCNK9 block: inactive; KCNK3 inh: inactive; KCNQ1 block: inactive

What do the screens show for `CCOc1cccc(C(=O)Nc2ccc3[nH]ncc3c2)c1`?
hERG protect: 4.9*; KCNQ1 pot: inactive; KCNK9 block: inactive; KCNK3 inh: inactive; KCNQ1 block: inactive

Results for CC(Oc1ccc(Cl)cc1Cl)C(=O)Nc1cccnc1 (configuration not stated) ?
hERG protect: 6.5*; KCNQ1 pot: inactive; KCNK9 block: inactive; KCNK3 inh: inactive; KCNQ1 block: inactive

How did CCN(CCn1cccn1)C(=O)c1cc(COc2cc(C)ccc2C)on1 do in these assays?
hERG protect: -4; KCNQ1 pot: inactive; KCNK9 block: inactive; KCNK3 inh: inactive; KCNQ1 block: inactive

Results for CCCOc1ccc(C(=O)C(c2ccccc2)N2CCOCC2)cc1 (configuration not stated) ?
hERG protect: -6; KCNQ1 pot: inactive; KCNK9 block: inactive; KCNK3 inh: inactive; KCNQ1 block: inactive

What do the screens show for `O=C(COC(=O)/C=C/c1cccc(F)c1)Nc1cccc(S(=O)(=O)NC2=NCCCCC2)c1`?
KCNK3 inh: inactive

Results for O=C(Cc1ccccc1)NCC(=O)OCc1cccc([N+](=O)[O-])c1 ?
hERG protect: -13; KCNQ1 pot: inactive; KCNK9 block: inactive; KCNK3 inh: inactive; KCNQ1 block: inactive

Source: PubChem BioAssay (Johns Hopkins Ion Channel Center)
